PubChem BioAssay
Active and inactive are the calls of the source. Cut-off read from the data, not from the text of the source, unless noted: active = inhibition above about 30%; inactive = the rest. Peptide text beside a SMILES is read from it. * marks the point of attachment. Boc = CC(C)(C)OC(=O)*

Legend:
[1] = reducers of endogenous Her2 protein level, primary screen, SKBR3 breast tumor cells, AlphaScreen, ATP viability (AID 461;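 active = Her2 level under about 52% in both replicate screens, with viability over 70% of control, limit read from the data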;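 for Her2 level: lower value means less Her2 protein in the cells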;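 for viability: percent of carrier control wells set as 100% viability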); conditions: 18-24 h, measured here: SKBR3 viability, ATP luminescence, at 10 µM
[2] = target: Receptor tyrosine-protein kinase erbB-2 (Homo sapiens) (UniProt P04626); assay: as above; conditions: 18-24 h, at 10 µM, stronger effect = lower value
[3] = SK-BR-3 cell growth inhibitors, pilot screen, 24 h, human (AID 572;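 active = viability at or below 10% of carrier control in both of two separate runs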;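 note: compound exposure lasted between 18 and 24 h rather than exactly 24 h; 100% = carrier-treated control wells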); conditions: SK-BR-3 viability, CellTiter-Glo luminescence, at 10 µM, stronger effect = lower value
[4] = HUVEC growth inhibition – cell-based, human, primary screen (AID 575;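 active = viability at or below 30% in both replicate assays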;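 note: 100% = median of untreated cell wells with 0.1% DMSO on each plate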); conditions: HUVEC proliferation, CellTiter-Glo luminescence, 72 h; at 10 µM; stronger effect = lower value
How it was run: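 System: primary human umbilical vein endothelial cells; Quantity: 1250 endothelial cells in each well; Buffer or medium: supplemented EBM, 2% fetal bovine serum; Doses: one dose, 10 µM final, 0.1% DMSO; Incubation: 72 h compound incubation; Technique: ATP-based CellTiter-Glo luminescent read; Evaluation: percent of median DMSO-control luminescence; Controls: vehicle and MePR control wells.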

[5] = growth inhibitors of H69AR lung tumor, primary screen, human, duplicate replicates (AID 580;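 active = viability at or under a set limit in both replicates, limit being median viability minus 3 SD, cut at about 48% in these data, passing the limit was not always enough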;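 note: 100% = mean luminescence of untreated wells and 0% = no signal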); conditions: H69AR lung tumor cells viability, ATP luminescence, 72 h; at 10 µM; stronger effect = lower value
[6] = reversal of MRP1-mediated doxorubicin resistance, pilot screen, H69AR cells, doxorubicin co-treatment (AID 601;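 active = viability loss from added drug above about 55%, and viability with drug at most 40%, in both replicates, limit read from the data, passing the limit was not always enough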); conditions: CellTiter-Glo, 72 h, at 10 µM; for differential viability (reversal): stronger effect = higher value
[7] = 384-well plate pilot, post-Golgi transport modulator project, inhibition of yeast transport mutant growth (AID 636; in the data active = inhibition above about 31%); conditions: absorbance 615 nm, about 18 h, stronger effect = higher value
[8] = growth suppression of yeast trafficking mutant, preliminary HTS, modulators of trafficking downstream of Golgi apparatus project, 1536-format plate, OD 615 nm (AID 637); conditions: yeast transport mutant growth, absorbance 615 nm, 18 h; stronger effect = higher value
[9] = H69AR cells + 2 uM doxorubicin, measured here: viability with 2 uM doxorubicin, stronger effect = lower value
[10] = H69AR cells, compound alone cytotoxicity

Receptor tyrosine-protein kinase erbB-2 (Homo sapiens), sequence (P04626 whole entry, looked up): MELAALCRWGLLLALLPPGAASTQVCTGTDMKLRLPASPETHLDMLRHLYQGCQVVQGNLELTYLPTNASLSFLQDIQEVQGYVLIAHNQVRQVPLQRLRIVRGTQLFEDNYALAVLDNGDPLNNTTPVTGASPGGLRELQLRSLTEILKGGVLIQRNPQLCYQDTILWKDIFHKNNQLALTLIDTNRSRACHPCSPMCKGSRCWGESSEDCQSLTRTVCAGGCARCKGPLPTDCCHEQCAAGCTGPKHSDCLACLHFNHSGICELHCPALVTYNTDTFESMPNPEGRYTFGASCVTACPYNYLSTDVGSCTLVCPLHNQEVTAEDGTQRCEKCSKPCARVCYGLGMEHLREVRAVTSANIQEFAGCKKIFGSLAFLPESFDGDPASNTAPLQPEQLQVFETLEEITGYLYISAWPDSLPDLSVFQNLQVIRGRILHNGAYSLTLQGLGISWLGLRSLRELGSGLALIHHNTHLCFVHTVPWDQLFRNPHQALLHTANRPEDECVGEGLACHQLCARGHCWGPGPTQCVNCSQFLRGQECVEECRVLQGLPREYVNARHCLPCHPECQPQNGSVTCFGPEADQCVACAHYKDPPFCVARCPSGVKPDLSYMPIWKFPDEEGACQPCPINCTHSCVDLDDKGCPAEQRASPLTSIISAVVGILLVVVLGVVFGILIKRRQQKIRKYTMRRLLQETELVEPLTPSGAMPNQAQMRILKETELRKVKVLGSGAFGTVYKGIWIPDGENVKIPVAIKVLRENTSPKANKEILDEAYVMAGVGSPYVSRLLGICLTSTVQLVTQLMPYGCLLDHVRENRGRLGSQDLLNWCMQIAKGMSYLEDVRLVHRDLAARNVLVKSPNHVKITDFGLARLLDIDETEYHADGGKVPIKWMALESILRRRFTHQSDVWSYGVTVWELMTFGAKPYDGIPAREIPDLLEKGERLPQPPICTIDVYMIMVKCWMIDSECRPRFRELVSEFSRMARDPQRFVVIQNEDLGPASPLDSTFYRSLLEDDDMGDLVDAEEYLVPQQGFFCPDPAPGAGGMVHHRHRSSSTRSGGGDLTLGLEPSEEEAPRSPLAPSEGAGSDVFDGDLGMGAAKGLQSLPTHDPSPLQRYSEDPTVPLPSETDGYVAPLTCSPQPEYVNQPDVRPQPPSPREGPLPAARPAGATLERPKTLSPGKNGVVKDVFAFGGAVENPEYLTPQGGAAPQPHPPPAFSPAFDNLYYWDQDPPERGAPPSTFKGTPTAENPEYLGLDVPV

Row | Structure (SMILES) | viability [1] | Her2 level [2] | viability [3] | viability [4] | viability [5] | differential viability (reversal) ([6]; H69AR cells + 2 uM doxorubicin) | viability [6, 9] | viability [6, 10] | inhibition [7] | inhibition [8]
1 | Cc1ccc(Nc2cc(C)nc3ncnn23)c(Cl)c1 | 85% | 88.5% (inactive) | 85% (inactive) | 87% (inactive) | 97% (inactive) | 12.2% (inactive) | 84.9% | 97% | -3.33% (inactive) | -2.3% (inactive)
2 | CCC(NS(=O)(=O)c1ccc(C)cc1)C(=O)N1CCC2(O)CCCCC2C1 (stereo not given) | 94% | 105% (inactive) | 94% (inactive) | 90.7% (inactive) | 94.5% (inactive) | 5.91% (inactive) | 88.6% | 94.5% | -3.2% (inactive) | -1.8% (inactive)
3 | CCOC(=O)CSc1nc2ccccc2n2cnnc12 | 104% | 76.5% (inactive) | 104% (inactive) | 91.4% (inactive) | 83.9% (inactive) | 2.78% (inactive) | 81.1% | 83.9% | -5.54% (inactive) | -2% (inactive)
4 | Cc1cc(C(=O)NCCCN2CCN(C3CCCCC3)CC2)n(-c2ccccc2)n1 | 94% | 111% (inactive) | 94% (inactive) | 111% (inactive) | 103% (inactive) | 11.8% (inactive) | 90.8% | 103% | 1.73% (inactive) | -8.33% (inactive)
5 | COC(=O)C1=C(C)NC(=O)C1(NC(=O)c1cccnc1)C(F)(F)F (stereo not given) | 126% | 96.5% (inactive) | 126% (inactive) | 99.4% (inactive) | 103% (inactive) | 14% (inactive) | 88.7% | 103% | -2.5% (inactive) | 0.55% (inactive)
6 | O=C(O)c1cc(/C=N\O)ccc1OCc1ccccc1 | 114% | 106% (inactive) | 114% (inactive) | 95.9% (inactive) | 103% (inactive) | 11.7% (inactive) | 91.2% | 103% | -5.33% (inactive) | 1.29% (inactive)
7 | O=C(COc1ncnc2ccccc12)NCc1ccc2c(c1)OCO2 | 100% | 96% (inactive) | 100% (inactive) | 92.8% (inactive) | 92.6% (inactive) | -1.82% (inactive) | 94.4% | 92.6% | -4.21% (inactive) | 4.92% (inactive)
8 | CCOC(=O)CSc1ncnc2c1cnn2-c1ccc(C)cc1 | 103% | 88.5% (inactive) | 103% (inactive) | 75% (inactive) | 90.6% (inactive) | -0.755% (inactive) | 91.4% | 90.6% | -6.4% (inactive) | 0.33% (inactive)
9 | N#CC1=C(N)Oc2n[nH]c(-c3ccncc3)c2C1c1ccsc1 (stereo not given) | 88% | 95% (inactive) | 88% (inactive) | 113% (inactive) | 87.7% (inactive) | -6.48% (inactive) | 94.2% | 87.7% | 0.53% (inactive) | -4% (inactive)
10 | CC(C(=O)NCc1cccnc1)N1C(=O)c2ccccc2C1=O (stereo not given) | 103% | 97% (inactive) | 103% (inactive) | 99.9% (inactive) | 93.7% (inactive) | -3.79% (inactive) | 97.5% | 93.7% | -3.03% (inactive) | -4.36% (inactive)
11 | COC(=O)c1[nH]c2ccccc2c1NC(=O)CN1CCC(C(N)=O)(N2CCCCC2)CC1 | 96% | 97.5% (inactive) | 96% (inactive) | 101% (inactive) | 93.2% (inactive) | 5.43% (inactive) | 87.8% | 93.2% | 1.58% (inactive) | 0.49% (inactive)
12 | Cc1ccc(-c2noc(C3CCCN(C(=O)c4ccccc4)C3)n2)o1 (stereo not given) | 86% | 95% (inactive) | 86% (inactive) | 94.8% (inactive) | 95.1% (inactive) | 4.09% (inactive) | 91% | 95.1% | -5.66% (inactive) | 0.33% (inactive)
13 | Cc1nnc(SCc2ccccc2)n1N | 104% | 98% (inactive) | 104% (inactive) | 103% (inactive) | 99.6% (inactive) | 0.72% (inactive) | 98.9% | 99.6% | -0.67% (inactive) | -5.32% (inactive)
14 | COc1ccc(NC(=O)CCc2nc(-c3ccccc3F)no2)cc1 | 115% | 99% (inactive) | 115% (inactive) | 91.9% (inactive) | 93.6% (inactive) | 4.53% (inactive) | 89.1% | 93.6% | -0.26% (inactive) | -0.66% (inactive)
15 | CC(C)CC(NC(=O)OC(C)(C)C)C(=O)NC(C(=O)NC(C)C(N)=O)C(C)C (stereo not drawn) (Boc-Leu-Val-Ala-NH2; configuration not given here) | 102% | 107% (inactive) | 102% (inactive) | 94.2% (inactive) | 112% (inactive) | 19.3% (inactive) | 93% | 112% | -4.27% (inactive) | -3.23% (inactive)
16 | c1ccc(CCn2nnnc2CN2CCN(C3CCCC3)CC2)cc1 | 97.5% | 95% (inactive) | 97.5% (inactive) | 109% (inactive) | 107% (inactive) | 19.1% (inactive) | 87.5% | 107% | 2.03% (inactive) | -6.51% (inactive)
17 | CCC(CO)Nc1ncnc2c1cnn2-c1ccc(Cl)cc1 (stereo not given) | 94.5% | 126% (inactive) | 94.5% (inactive) | 91.7% (inactive) | 93.7% (inactive) | 13.5% (inactive) | 80.2% | 93.7% | -5.73% (inactive) | -5% (inactive)
18 | COc1ccc(S(=O)(=O)NCC(=O)N(CC(=O)NCC2CCCO2)c2ccccc2C)cc1 (stereo not given) | 123% | 82% (inactive) | 123% (inactive) | 107% (inactive) | 83.4% (inactive) | 7.01% (inactive) | 76.4% | 83.4% | -3.73% (inactive) | -0.32% (inactive)
19 | CCCn1c(SCC(=O)N2CCc3ccccc3C2)nc2c1c(=O)n(C)c(=O)n2C | 78.5% | 128% (inactive) | 78.5% (inactive) | 91.2% (inactive) | 84.9% (inactive) | 2.96% (inactive) | 81.9% | 84.9% | 0.26% (inactive) | 9% (inactive)
20 | Cc1ccc(S(=O)(=O)N[C@@H](C)C(=O)N2CCC(C(=O)N3CCC[C@H]3C(=O)O)CC2)cc1 | 98% | 100% (inactive) | 98% (inactive) | 88.7% (inactive) | 102% (inactive) | 8.07% (inactive) | 93.6% | 102% | -4.4% (inactive) | 1.31% (inactive)
21 | CC1(C)NC(=O)N(CNc2cc(Cl)ccc2Cl)C1=O | 104% | 87.5% (inactive) | 104% (inactive) | 85.7% (inactive) | 96.4% (inactive) | 0.94% (inactive) | 95.5% | 96.4% | -3.55% (inactive) | -1.82% (inactive)
22 | O=C(CSc1n[nH]c(-c2cccs2)n1)N1CCN(S(=O)(=O)c2ccccc2)CC1 | 80.5% | 78.5% (inactive) | 80.5% (inactive) | 97.4% (inactive) | 102% (inactive) | -3.67% (inactive) | 106% | 102% | 0.91% (inactive) | 9.84% (inactive)
23 | COc1ccc(CN(CC(=O)NCC2CCCO2)C(=O)CNS(=O)(=O)c2ccc(C)cc2)cc1 (stereo not given) | 107% | 102% (inactive) | 107% (inactive) | 96.3% (inactive) | 97.2% (inactive) | 2.2% (inactive) | 95% | 97.2% | -0.53% (inactive) | -6.23% (inactive)
24 | CCCC(C)c1nnc(NC(=O)C2CCCO2)s1 (stereo not given) | 126% | 91% (inactive) | 126% (inactive) | 95.8% (inactive) | 93.9% (inactive) | 0.895% (inactive) | 93% | 93.9% | -7.33% (inactive) | -3.06% (inactive)
25 | CCOC(=O)c1cnc(-n2cc(C)cn2)nc1Nc1ccccc1OC | 92.5% | 94% (inactive) | 92.5% (inactive) | 80.8% (inactive) | 60.8% (inactive) | -8.94% (inactive) | 69.8% | 60.8% | -4.55% (inactive) | -4.13% (inactive)
26 | CCN(CCCNC(=O)CC1Oc2ccc(C)cc2NC1=O)Cc1ccccc1 (stereo not given) | 116% | 94.5% (inactive) | 116% (inactive) | 97.8% (inactive) | 85% (inactive) | 4.2% (inactive) | 80.8% | 85% | -2.27% (inactive) | -2.13% (inactive)
27 | COCCN1Cc2cccc(C(=O)Nc3cccnc3)c2C1=O | 106% | 81% (inactive) | 106% (inactive) | 102% (inactive) | 93.5% (inactive) | -4.91% (inactive) | 98.4% | 93.5% | -6.71% (inactive) | 1.9% (inactive)
